Active and inactive are the calls of the source. The calls are words filed in the database; no cut-off is given here.
What was measured:
[1] = target: T1, Amine oxidase [flavin-containing] B (Homo sapiens, UniProt P27338); test: biochemical; assay type: cell-based
T1 sequence (P27338 whole entry): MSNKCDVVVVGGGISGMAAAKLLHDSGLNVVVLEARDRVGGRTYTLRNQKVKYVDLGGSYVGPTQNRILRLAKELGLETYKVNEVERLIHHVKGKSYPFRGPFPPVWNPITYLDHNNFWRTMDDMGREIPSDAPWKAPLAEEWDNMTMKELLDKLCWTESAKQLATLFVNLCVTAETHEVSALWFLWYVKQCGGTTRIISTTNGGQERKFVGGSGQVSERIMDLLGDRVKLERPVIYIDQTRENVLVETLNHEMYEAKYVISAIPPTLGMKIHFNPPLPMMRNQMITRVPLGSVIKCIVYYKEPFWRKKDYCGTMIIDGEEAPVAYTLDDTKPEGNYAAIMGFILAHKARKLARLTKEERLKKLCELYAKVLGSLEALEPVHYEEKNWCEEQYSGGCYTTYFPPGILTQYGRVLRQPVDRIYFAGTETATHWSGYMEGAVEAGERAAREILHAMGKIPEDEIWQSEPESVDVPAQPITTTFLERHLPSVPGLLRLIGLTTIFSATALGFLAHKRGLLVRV

[2] = target: T2, Amine oxidase [flavin-containing] A (Homo sapiens, UniProt P21397); test: Inhibition of recombinant human MAO-A expressed in baculovirus infected BTI insect cells at 12.5 uM using kynuramine as substrate measured after 30 mins by fluorescence based assay relative to control; details: 0.5 h
T2 sequence (P21397 whole entry): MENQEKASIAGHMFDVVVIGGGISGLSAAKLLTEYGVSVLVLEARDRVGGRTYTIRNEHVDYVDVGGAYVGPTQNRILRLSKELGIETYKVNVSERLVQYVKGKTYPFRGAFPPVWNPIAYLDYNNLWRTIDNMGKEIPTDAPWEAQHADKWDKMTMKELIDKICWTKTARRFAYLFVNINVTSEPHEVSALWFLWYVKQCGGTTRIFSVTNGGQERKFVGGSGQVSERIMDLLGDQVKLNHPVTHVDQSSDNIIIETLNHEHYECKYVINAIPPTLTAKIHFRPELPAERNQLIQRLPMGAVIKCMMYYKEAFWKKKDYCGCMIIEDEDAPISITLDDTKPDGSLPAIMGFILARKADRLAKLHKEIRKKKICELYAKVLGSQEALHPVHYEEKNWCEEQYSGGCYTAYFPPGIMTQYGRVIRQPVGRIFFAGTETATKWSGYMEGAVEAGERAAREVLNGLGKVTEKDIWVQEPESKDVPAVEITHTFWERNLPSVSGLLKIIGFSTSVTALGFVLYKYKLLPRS

[3] = target: Acetylcholinesterase (AChE) (Electrophorus electricus, UniProt O42275); test: Inhibition of electric eel AChE at 25 uM using acetylthiocholine iodide as substrate incubated for 15 mins by Ellman's method relative to control; details: electric eel acetylcholinesterase (isolated enzyme), probe acetylthiocholine iodide
Acetylcholinesterase (AChE), sequence (O42275 whole entry): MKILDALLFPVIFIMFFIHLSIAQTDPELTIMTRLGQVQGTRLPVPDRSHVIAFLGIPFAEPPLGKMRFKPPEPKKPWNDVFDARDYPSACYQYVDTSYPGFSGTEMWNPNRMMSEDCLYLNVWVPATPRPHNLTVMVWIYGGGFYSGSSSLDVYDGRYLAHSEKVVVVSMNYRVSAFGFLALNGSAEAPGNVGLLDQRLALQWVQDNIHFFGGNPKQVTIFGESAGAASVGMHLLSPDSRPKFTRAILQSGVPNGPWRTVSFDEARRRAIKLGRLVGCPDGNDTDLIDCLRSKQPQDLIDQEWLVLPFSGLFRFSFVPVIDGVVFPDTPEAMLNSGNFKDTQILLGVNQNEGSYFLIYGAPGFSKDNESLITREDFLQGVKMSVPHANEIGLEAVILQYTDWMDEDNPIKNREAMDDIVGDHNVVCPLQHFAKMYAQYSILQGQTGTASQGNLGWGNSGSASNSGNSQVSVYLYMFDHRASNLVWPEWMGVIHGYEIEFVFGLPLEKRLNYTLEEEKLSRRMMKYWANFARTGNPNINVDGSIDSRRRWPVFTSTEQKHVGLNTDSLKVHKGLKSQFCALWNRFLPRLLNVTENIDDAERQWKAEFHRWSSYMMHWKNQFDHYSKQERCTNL

Cholinesterase = Cholinesterase (Equus caballus, UniProt P81908); test: Inhibition of equine serum BuChE using S-butyrylthiocholine iodide as susbtrate preincubated for 6 mins followed by substrate addition measured up to 3 mins by Ellman's method
Cholinesterase, sequence (P81908 whole entry): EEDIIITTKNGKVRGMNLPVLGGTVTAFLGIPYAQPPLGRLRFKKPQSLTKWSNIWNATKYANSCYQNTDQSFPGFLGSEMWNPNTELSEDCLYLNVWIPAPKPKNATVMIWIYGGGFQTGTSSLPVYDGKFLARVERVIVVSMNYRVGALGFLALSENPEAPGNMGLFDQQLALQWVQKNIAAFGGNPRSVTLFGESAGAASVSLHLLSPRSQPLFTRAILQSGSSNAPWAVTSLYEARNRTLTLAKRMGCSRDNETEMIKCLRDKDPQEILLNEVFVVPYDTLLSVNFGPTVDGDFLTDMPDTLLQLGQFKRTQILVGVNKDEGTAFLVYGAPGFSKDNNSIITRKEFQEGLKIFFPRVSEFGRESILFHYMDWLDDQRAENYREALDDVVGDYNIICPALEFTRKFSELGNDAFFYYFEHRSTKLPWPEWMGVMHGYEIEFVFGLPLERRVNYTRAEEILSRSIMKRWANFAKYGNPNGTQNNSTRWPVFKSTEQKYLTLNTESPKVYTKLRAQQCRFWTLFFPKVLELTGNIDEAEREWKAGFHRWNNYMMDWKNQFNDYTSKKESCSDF

[4] = Antioxidant activity assessed as trolox equivalents of AAPH radical scavenging activity preincubated for 15 mins followed by AAPH addition and measured every minute for 90 mins by ORAC-FL assay; assay type: functional
[5] = target: Amyloid-beta precursor protein (Homo sapiens) (UniProt P05067); test: Inhibition of self-induced amyloid beta (1 to 42) (unknown origin) aggregation at 25 uM after 24 hrs by thioflavin-T based fluorescence assay relative to control
Amyloid-beta precursor protein (Homo sapiens), sequence (P05067 whole entry): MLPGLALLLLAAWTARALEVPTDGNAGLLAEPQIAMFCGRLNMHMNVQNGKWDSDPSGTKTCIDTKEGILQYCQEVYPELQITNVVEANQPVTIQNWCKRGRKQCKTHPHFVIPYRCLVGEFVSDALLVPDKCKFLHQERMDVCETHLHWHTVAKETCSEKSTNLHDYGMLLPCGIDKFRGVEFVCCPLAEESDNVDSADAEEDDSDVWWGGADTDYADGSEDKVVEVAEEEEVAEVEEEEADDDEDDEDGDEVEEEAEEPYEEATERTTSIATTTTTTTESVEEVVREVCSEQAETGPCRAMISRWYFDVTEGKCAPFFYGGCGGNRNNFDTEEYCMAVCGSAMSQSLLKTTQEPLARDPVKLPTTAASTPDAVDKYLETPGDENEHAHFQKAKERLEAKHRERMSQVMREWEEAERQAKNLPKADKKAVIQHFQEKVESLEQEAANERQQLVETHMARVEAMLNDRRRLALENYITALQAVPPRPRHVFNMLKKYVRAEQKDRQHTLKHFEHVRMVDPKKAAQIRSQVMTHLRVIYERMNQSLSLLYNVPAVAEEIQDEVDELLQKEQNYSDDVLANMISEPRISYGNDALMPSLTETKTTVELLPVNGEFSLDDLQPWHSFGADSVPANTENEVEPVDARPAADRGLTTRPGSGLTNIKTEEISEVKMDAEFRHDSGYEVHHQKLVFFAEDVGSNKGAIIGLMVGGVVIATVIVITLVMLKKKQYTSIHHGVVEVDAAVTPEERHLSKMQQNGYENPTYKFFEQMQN

[6] = target: Cholinesterase (Equus caballus) (UniProt P81908); test: Reversible inhibition of equine serum BuChE assessed as enzyme activity at IC50 using butyrylthiocholine iodide as substrate by Ellman's method relative to control; set-up: scale not given: the % may be the effect or the level left
Cholinesterase (Equus caballus), sequence (P81908 whole entry): as the sequence (P81908 whole entry) above

[7] = target: Cholinesterase (Equus caballus) (UniProt P81908); test: Reversible inhibition of equine serum BuChE assessed as enzyme activity at 0.1 times IC50 using butyrylthiocholine iodide as substrate by Ellman's method relative to control; set-up: scale not given: the % may be the effect or the level left
Procedure, shortened: (§1)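 Reversibility tested by recovery of equine serum BuChE activity after dilution of inhibitor, with activity monitored over time up to 240 min by the Ellman method (DTNB read at 412 nm). Activity expressed relative to untreated control. Three independent experiments.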

Mus musculus [8] = test: Effect on total arm entries in Kunming mouse model of scopolamine-induced cognitive impairment in at 6 mg/kg, ig pretreated for 30 min followed by scopolamine challenge and measured after 30 mins by Y-maze test; assay type: ADME, organism-based; details: in vivo, po, 0.5 h
Mus musculus [9] = test: Reversal of scopolamine-induced memory cognitive memory impairment in Kunming mouse assessed as change in spontaneous alteration behavior at 6 mg/kg, ig pretreated for 30 mins followed by scopolamine challenge and after 30 mins by Y-maze test (reference value: 45.6%); assay type: functional
[10] = target: Cholinesterase (Equus caballus) (UniProt P81908); test: Reversible inhibition of equine serum BuChE assessed as enzyme activity at 0.1 times IC50 using butyrylthiocholine iodide as substrate measured at 120 mins by Ellman's method relative to control; set-up: scale not given: the % may be the effect or the level left
Procedure, shortened: as §1

[11] = target: Cholinesterase (Equus caballus) (UniProt P81908); test: Inhibition of equine serum BuChE at 25 uM using S-butyrylthiocholine iodide as susbtrate preincubated for 6 mins followed by substrate addition measured up to 3 mins by Ellman's method
[12] = Disaggregation of Cu2+ induced preformed fibrils of amyloid beta (1 to 42) (unknown origin) at 25 uM preincubated with Cu2+ for 24 hrs followed by compound addition and measured after 24 hrs by thioflavin-T based fluorescence assay relative to control
Procedure, shortened: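 Aβ1-42 (25 µM) and Cu2+ (25 µM) preincubated at 37 °C for 24 h, then compound (25 µM) added and incubated a further 24 h at 37 °C. ThT (5 µM in 50 mM glycine-NaOH, pH 8.5) added; fluorescence at ex 446/em 490 nm, background subtracted, % vs no-compound control. Three independent experiments.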

[13] = Inhibition of Cu2+-induced amyloid beta (1 to 42 residues) (unknown origin) aggregation at 25 uM after 24 hrs by thioflavin-T based fluorescence assay relative to control
Procedure, shortened: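 Aβ1-42 (25 µM) and Cu2+ (25 µM) incubated at 37 °C for 24 h with or without compound (25 µM). ThT (5 µM in 50 mM glycine-NaOH, pH 8.5) then added; fluorescence read at ex 446/em 490 nm. Inhibition = (1−IFi/IFc)×100 after background subtraction. Three independent experiments.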

[14] = Metal chelating activity of the compound assessed as formation of Fe2+-compound complex at 37.5 uM after 30 mins by UV-vis absorption spectra analysis
Procedure, shortened: (§2)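 Metal binding examined by plate-reader absorbance scan using CuCl2, ZnCl2, AlCl3, FeSO4, CuCl and Fe(NO3)3 as metal sources.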

in vitro = details: PAMPA, pH 7.4
[15] = Metal chelating activity of the compound assessed as formation of Zn2+-compound complex at 37.5 uM after 30 mins by UV-vis absorption spectra analysis
Procedure, shortened: as §2

PC-12 [16] = test: Neuroprotective activity against H2O2-induced cell death in rat PC12 cells assessed as cell viability at 1 uM pretreated for 2 hrs followed by H2O2 addition measured after 30 mins by MTT assay (reference value: 49.6%); assay type: functional; details: read-out: Activity
[17] = Metal chelating activity of the compound assessed as formation of Al3+-compound complex at 37.5 uM after 30 mins by UV-vis absorption spectra analysis
Procedure, shortened: as §2

[18] = Metal chelating activity of the compound assessed as formation of Cu2+-compound complex at 37.5 uM after 30 mins by UV-vis absorption spectra analysis
Procedure, shortened: as §2

PC-12 [19] = test: Neuroprotective activity against H2O2-induced cell death in rat PC12 cells assessed as cell viability at 10 uM pretreated for 2 hrs followed by H2O2 addition measured after 30 mins by MTT assay (reference value: 49.6%); assay type: functional; details: read-out: Activity

Structure (SMILES) | IC50 [1] [µM] | inhibition at 12.5 µM [2] [%] | inhibition at 0.25 h, 25 µM [3] [%] | IC50 (Cholinesterase) [µM] | Activity [4] [µMequiv/µM] | inhibition [5] [%] | also measured
CCN(CC)C(=O)Oc1cccc(/C=C/C(=O)c2ccccc2O)c1 | 1.8 | 38.1 | 16.9 | 4.8 | 1.3 | – | –
CCN(CC)C(=O)Oc1cccc(/C=C/C(=O)c2ccccc2OC(=O)N(CC)CC)c1 | 3.3 | 21.1 | 21.9 | 3.1 | 0.31 | 51.5 | –
O=C(/C=C/c1cccc(OC(=O)N2CCOCC2)c1)c1ccccc1O | 3.1 | 17.4 | 24.3 | 5.1 | 1.2 | – | –
O=C(/C=C/c1cccc(OC(=O)N(c2ccccc2)c2ccccc2)c1)c1ccccc1OC(=O)N(c1ccccc1)c1ccccc1 | 6.3 | 18.2 | 27.1 | 42.6 | 0.33 | – | –
CN(C)C(=O)Oc1cccc(/C=C/C(=O)c2ccccc2OC(=O)N(C)C)c1 | 2.9 | 18.9 | 11.7 | 4.5 | 0.32 | – | –
CCN(C)C(=O)Oc1cccc([C@H](C)N(C)C)c1 [RIVASTIGMINE] | – | – | – | – | – | – | Activity [6]: 49.8%; Activity [7]: 46.9%; Activity (Mus musculus [8]): Non-Toxic; Activity (Mus musculus [9]): 65.3%; Activity [10]: 71.6%
O=C(/C=C/c1cccc(OC(=O)N2CCOCC2)c1)c1ccccc1OC(=O)N1CCOCC1 | 5.2 | 20.9 | 20.8 | 2 | 0.32 | 49.2 | –
O=C(/C=C/c1cccc(O)c1)c1ccccc1O | 1.1 | 28.1 | 23.3 | – | 2.6 | 70.6 | inhibition [11]: 28.9%
CON(C)C(=O)Oc1cccc(/C=C/C(=O)c2ccccc2O)c1 | 2.6 | 33.8 | 30.4 | 3.2 | 1.2 | 61.4 | –
COc1cc2c(cc1OC)C(=O)C(CC1CCN(Cc3ccccc3)CC1)C2 (stereo unspecified) | – | – | – | – | – | – | Activity [6]: 54.1%; Activity [10]: 104%
CON(C)C(=O)Oc1cccc(/C=C/C(=O)c2ccccc2OC(=O)N(C)OC)c1 | 4.6 | 10.3 | 45.4 | 1.5 | 0.32 | 49.9 | –
COc1cc(/C=C/C(=O)CC(=O)/C=C/c2ccc(O)c(OC)c2)ccc1O | – | – | – | – | – | – | Activity [12]: 58.2%; inhibition [13]: 73.4%
O=C(/C=C/c1cccc(OC(=O)N(c2ccccc2)c2ccccc2)c1)c1ccccc1O | 4.9 | 18.2 | 18.9 | 56.2 | 1.1 | – | –
CCN(C)C(=O)Oc1cccc(/C=C/C(=O)c2ccccc2OC(=O)N(C)CC)c1 | 3.7 | 28.4 | 35.4 | 1.2 | 0.35 | 53.1 | Activity [14]: inactive; Activity [6]: 49.7%; Activity [7]: 50.7%; Papp at 100 ug/ml (in vitro): 23.1 ×10⁻⁶ cm/s; Activity [15]: inactive; Activity [10]: 70.9%; viability at 1 µM (PC-12 [16]): 53.7%; Activity [17]: inactive; Activity [18]: inactive; viability at 10 µM (PC-12 [19]): 63.2%
CN(C)C(=O)Oc1cccc(/C=C/C(=O)c2ccccc2O)c1 | 0.8 | 19.9 | 28.8 | 2.51 | 1.1 | 60.2 | –

Source: ChEMBL document CHEMBL4364279, “Design, synthesis, in-silico and biological evaluation of novel chalcone-O-carbamate derivatives as multifunctional agents for the treatment of Alzheimer's disease” (Eur J Med Chem, 2019)
